Published values from different studies.
Compare with care: the assays were run in different laboratories.
Effect on: microbial growth

Structure (SMILES) | organism | technique | strain | time | MIC
O=C(O)c1cn(C2CC2)c2cc(N3CCNCC3)c(F)cc2c1=O | Proteus vulgaris | – | DSM2140 | – | ≤ 0.03 µg/mL
CCCCCCC/C=C/C(=O)N1C(=O)/C(=C(\O)c2ccc(OCOCCOC)cc2)C(=O)C1CC(C)C (stereo not drawn) | Proteus vulgaris | – | ATCC33420 | – | > 200 µg/mL
CCCCCCCCCCCCS(=O)(=O)C[C@@H]1O[C@@H](O[C@@H]2[C@@H](O)[C@H](O[C@@H]3O[C@@H](CN)[C@H](O)[C@@H](O)[C@@H]3N)[C@@H](N)C[C@H]2N)[C@@H](O)[C@H](N)[C@H]1O | Listeria monocytogenes | – | ATCC19115 | – | 4 to 8 µg/mL
CC(C)Oc1c(NC(=O)c2ccc(NC(=O)c3ccc(NC(=O)[C@H](CC(N)=O)NC(=O)c4ccc(NC(=O)c5ccc(C#N)s5)cc4)cc3)c(OC(C)C)c2O)ccc(C(=O)O)c1O | Proteus vulgaris | – | DSM2140 | – | 1 µg/mL
O=C(CCc1ccc(O)c(O)c1)NCCCCCCCC[P+](c1ccccc1)(c1ccccc1)c1ccccc1.[Br-] | Cryptococcus neoformans | broth dilution | ATCC208821 | 24 h | > 32 µg/mL
CCCCCCC/C=C/C(=O)N1C(=O)/C(=C(\O)c2ccccc2)C(=O)C1CC(C)C (stereo not drawn) | Proteus vulgaris | – | ATCC33420 | – | > 200 µg/mL
CNC(=O)c1cc(Oc2ccc(NC(=O)Nc3ccc(Cl)c(C(F)(F)F)c3)cc2)ccn1 | Listeria monocytogenes | – | – | – | 3 µM
CCCCCCC/C=C/C(=O)N1C(=O)/C(=C(/C)O)C(=O)C1CCC(=O)O (stereo not drawn) | Proteus vulgaris | – | ATCC33420 | – | > 200 µg/mL
CC(C)Oc1c(NC(=O)c2ccc(NC(=O)[C@H](CC(N)=O)NC(=O)c3ccc(NC(=O)c4ccc(C#N)cn4)cc3)cc2)ccc(C(=O)Nc2ccc(C(=O)O)cc2)c1O | Proteus vulgaris | – | DSM2140 | – | 0.06 µg/mL
CCCCCCCCCCCCCCS(=O)(=O)C[C@@H]1O[C@@H](O[C@@H]2[C@@H](O)[C@H](O[C@@H]3O[C@@H](CN)[C@H](O)[C@@H](O)[C@@H]3N)[C@@H](N)C[C@H]2N)[C@@H](O)[C@H](N)[C@H]1O | Listeria monocytogenes | – | ATCC19115 | – | 2 to 4 µg/mL
O=C(CCCCCCCCCC[P+](c1ccccc1)(c1ccccc1)c1ccccc1)Nc1cc(O)c(O)c(O)c1.[Br-] | Cryptococcus neoformans | broth dilution | ATCC208821 | 24 h | 4 µg/mL
CC(C)Oc1c(NC(=O)c2ccc(NC(=O)c3ccc(NC(=O)[C@H](CC(N)=O)NC(=O)c4ccc(NC(=O)c5ccc(C#N)cn5)cc4)cc3)c(OC(C)C)c2O)ccc(C(=O)O)c1O | Proteus vulgaris | – | DSM2140 | – | 1 µg/mL
CN1CCN(CC(O)(Cn2cncn2)c2ccc(F)cc2F)CC1 (stereo not drawn) | Nakaseomyces glabratus | broth dilution | ATCC2001 | 48 h | 31.3 µg/mL
O=C(Cc1ccc(O)c(O)c1)NCCCCCCCC[P+](c1ccccc1)(c1ccccc1)c1ccccc1.[Br-] | Cryptococcus neoformans | broth dilution | ATCC208821 | 24 h | > 32 µg/mL
CCCCCCC/C=C/C(=O)N1CC(=O)/C(=C(\C)O)C1=O | Proteus vulgaris | – | ATCC33420 | – | > 200 µg/mL
CC(C)Oc1c(-n2cc(-c3ccc(NC(=O)C(CC(N)=O)NC(=O)c4ccc(NC(=O)c5ccc(C#N)cc5)cc4)cc3)nn2)ccc(C(=O)Nc2ccc(C(=O)O)cc2)c1O (stereo not drawn) | Proteus vulgaris | – | DSM2140 | – | 2 µg/mL
C/C(O)=C1\C(=O)C(CC(C)C)N(C(=O)CCCCCc2ccccc2)C1=O (stereo not drawn) | Proteus vulgaris | – | ATCC33420 | – | > 200 µg/mL
CCCCCCCCN1CCN(CC(O)(Cn2cncn2)c2ccc(F)cc2F)CC1 (stereo not drawn) | Nakaseomyces glabratus | broth dilution | ATCC2001 | 48 h | 15.6 µg/mL
